Publication PMC6438848 (Saudi Pharmaceutical Journal : SPJ, 2018)

Experiments:
[1] = system: MV-4-11 cells (biphenotypic B myelomonocytic leukemia); assay: In vitro antiproliferative assay; assay type: cell-based, human; details: for IC50: Homo sapiens, MV4-11, 72 h, read-out: IC50 ± SD
[2] = system: MCF-7 cells (human breast carcinoma); assay: In vitro antiproliferative assay; assay type: cell-based; details: for IC50: Homo sapiens, MCF7, 72 h, read-out: IC50 ± SD
[3] = system: JURKAT cells (human leukemic T-cell lymphoblast); assay: In vitro antiproliferative assay; assay type: cell-based; details: for IC50: Homo sapiens, Jurkat, 72 h, read-out: IC50 ± SD
[4] = system: HT-29 cells (human colon adenocarcinoma); assay: In vitro antiproliferative assay; assay type: cell-based; details: for IC50: Homo sapiens, HT-29, 72 h, read-out: IC50 ± SD
[5] = system: Hep-G2 cells (human hepatocellular carcinoma); assay: In vitro antiproliferative assay; assay type: cell-based; details: for IC50: Homo sapiens, HepG2, 72 h, read-out: IC50 ± SD
[6] = system: HeLa cells (human cervical carcinoma); assay: In vitro antiproliferative assay; assay type: cell-based; details: for IC50: Homo sapiens, 72 h, read-out: IC50 ± SD
[7] = system: Du-145 cells (human prostate carcinoma); assay: In vitro antiproliferative assay; assay type: cell-based; details: for IC50: Homo sapiens, DU-145, 72 h, read-out: IC50 ± SD
[8] = system: MCF-10A normal human mammary gland epithelial cells; assay: cells; assay type: cell-based; details: for IC50: Homo sapiens, MCF-10A, 72 h, read-out: IC50 ± SD; for cytotoxic activity against MCF-10A, times lower than against cancer cell lines: MCF-10A vs MCF-7, JURKAT, HT-29, Hep-G2, HeLa, Du-145, DAUDI; for cytotoxic activity against MCF-10A, times lower than against cancer cells: MCF-10A vs MV4-11 (cancer cell lines)
[9] = Determination of lipophilicity by RP UPLC; assay type: physicochemical; details: for -S (slope of the regression curve): log k = log kw + SΦ; for log kw (capacity factor of the analyte in pure water): Kinetex C18, methanol 0.65-0.95 v/v, 25 °C
Summary of the method: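 Kinetex C18 column (150 × 4.6 mm, 2.6 µm) on a UPLC with UV detection at 254 nm. Test compound was dissolved in methanol at 10 µg/ml. Isocratic methanol fractions ran at 0.5 ml/min and 25 °C. Dead time was taken from uracil. log k was regressed linearly on methanol fraction Φ (Soczewiński–Wachtmeister), giving log kw as the intercept and S as the slope.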

[10] = system: DAUDI cells (Burkitt lymphoma); assay: In vitro antiproliferative assay; assay type: cell-based, human; details: for IC50: Homo sapiens, Daudi, 72 h, read-out: IC50 ± SD
[11] = system: human cancer cell lines (MV-4-11, MCF-7, JURKAT, HT-29, Hep-G2, HeLa, Du-145, DAUDI); assay: In vitro antiproliferative assay, summary over several cancer cell lines; assay type: cell-based; details: read-out: IC50 values in relation to other cell lines

Structure (SMILES)	IC50 [1] [µg/mL]	IC50 [2] [µg/mL]	IC50 [3] [µg/mL]	IC50 [4] [µg/mL]	IC50 [5] [µg/mL]	IC50 [6] [µg/mL]	IC50 [7] [µg/mL]	IC50 [8] [µg/mL]	Φ0 lipophilicity parameter (−log kw/S) [9]	-S (slope of the regression curve) [9]	IC50 [10] [µg/mL]	log kw (capacity factor of the analyte in pure water) [9]	cytotoxic activity against MCF-10A, times lower than against cancer cell lines [8]	cytotoxic activity against MCF-10A, times lower than against cancer cells [8]	IC50 [11] [µg/mL]	other results
CC(=O)c1ccc([N+]2=NN(CCCl)CC2)cc1.[Cl-] [2a, 3-(4-Acetylphenyl)-1-(2-chloroethyl)-4,5-dihydro-1H-1,2,3-triazol-3-ium chloride]	13.4 ± 5.94	45.1 ± 1.65	66.2 ± 13.4	49.3 ± 17.4	38.5 ± 12.3	39.4 ± 9.77	89 ± 9.31	80 ± 8.43	1.958	0.755						
ClCCN1CC[N+](c2ccccc2)=N1.[Cl-] [2b, 1-(2-Chloroethyl)-3-phenyl-4,5-dihydro-1H-1,2,3-triazol-3-ium chloride]	44.6 ± 4.37	50.4 ± 8.08	68.5 ± 6.36	48.9 ± 18.7	37.9 ± 17.1	39.4 ± 11.5			1.519	1.318	40.2 ± 4.29	−2.002				
Cc1ccc([N+]2=NN(CCCl)CC2)cc1.[Cl-] [2c, 1-(2-Chloroethyl)-3-p-tolyl-4,5-dihydro-1H-1,2,3-triazol-3-ium chloride]	5.42 ± 2.52	19.8 ± 3.02	13.1 ± 0.503	16.2 ± 7.37	23.8 ± 5.36	18.1 ± 7.04	36.4 ± 5.29	61.6 ± 13.1	1.338	2.000	4.91 ± 1.53		1–5 times	6–11 times	12.5 to 36.4	
FC(F)(F)c1cccc([N+]2=NN(CCCl)CC2)c1.[Cl-] [2d, 1-(2-Chloroethyl)-3-(3-(trifluoromethyl)phenyl)-4,5-dihydro-1H-1,2,3-triazol-3-ium chloride]	5.59 ± 3.03	16.5 ± 4.14	24.3 ± 1.22	31.7 ± 5.45	14.9 ± 1.08	22.7 ± 2.98	30.9 ± 3.15	32.6 ± 2.79	1.204	2.802	17.6 ± 2.29	−3.373	1–5 times	6–11 times	12.5 to 36.4	
ClCCN1CC[N+](c2ccc(Cl)cc2)=N1.[Cl-] [2e, 1-(2-Chloroethyl)-3-(4-chlorophenyl)-4,5-dihydro-1H-1,2,3-triazol-3-ium chloride]	7.69 ± 3.17	15.1 ± 2.77	13.6 ± 3	31.9 ± 8.14	14.9 ± 4.66	12.5 ± 2.23	30.1 ± 10.2	49.3 ± 15.5	1.196	2.928	13.6 ± 3.66	−3.503	1–5 times	6–11 times	12.5 to 36.4	
CCOC(=O)c1ccc([N+]2=NN(CCCl)CC2)cc1.[Cl-] [2f, 1-(2-Chloroethyl)-3-(4-(ethoxycarbonyl)phenyl)-4,5-dihydro-1H-1,2,3-triazol-3-ium chloride]	6.16 ± 1.76	20.9 ± 2.19	36 ± 7.11	5.59 ± 0.632	27.8 ± 10.1	23.5 ± 3.32	22.8 ± 10.1	42 ± 17.3	1.301	2.259	61.9 ± 24.8			6–11 times		
O=[N+]([O-])c1ccc([N+]2=NN(CCCl)CC2)cc1.[Cl-] [2g, 1-(2-Chloroethyl)-3-(4-nitrophenyl)-4,5-dihydro-1H-1,2,3-triazol-3-ium chloride]	14.1 ± 7.75	23.9 ± 7.48	49.1 ± 14.1	47.6 ± 3.42	32.1 ± 1.4	29 ± 5.35	34.1 ± 1.35	36.6 ± 9.52	2.532	0.594						
Fc1ccc([N+]2=NN(CCCl)CC2)cc1.[Cl-] [2i, 1-(2-Chloroethyl)-3-(4-fluorophenyl)-4,5-dihydro-1H-1,2,3-triazol-3-ium chloride]	51.4 ± 11.9	61.4 ± 21.8			70.2 ± 13.9	51.3 ± 14.7			1.824	1.027	75.6 ± 17.8	−1.873				
N.N.[Cl][Pt][Cl] [cis-platin, reference compound]																IC50 ± SD ([1]; MV-4-11, 72 h exposure, MTT): 0.76 ± 0.184 µg/mL; IC50 ± SD ([2]; MCF-7, 72 h exposure, SRB): 1.73 ± 0.443 µg/mL; IC50 ± SD ([3]; JURKAT, 72 h exposure, MTT): 0.24 ± 0.056 µg/mL; IC50 ± SD ([4]; HT-29, 72 h exposure, SRB): 3.63 ± 0.715 µg/mL; IC50 ± SD ([5]; Hep-G2, 72 h exposure, SRB): 0.68 ± 0.147 µg/mL; IC50 ± SD ([6]; 72 h exposure, SRB): 0.37 ± 0.137 µg/mL; IC50 ± SD ([7]; Du-145, 72 h exposure, SRB): 0.59 ± 0.086 µg/mL; IC50 ± SD ([10]; DAUDI, 72 h exposure, MTT): 1.07 ± 0.208 µg/mL; IC50 ± SD ([8]; MCF-10A normal cells, 72 h exposure, SRB): 4.65 ± 1.171 µg/mL
